Results as given in ChEMBL document CHEMBL3272208, “(Vinylaryloxy)acetic acids. A new class of diuretic agents. 3. ((2-Nitro-1-alkenyl)aryloxy)acetic acids” (1976).

Columns and labels:
Canis familiaris [1] = experiment: Diuretic activity in mongrel dog assessed as sodium level in excreted urine at 0.1 mg/kg, iv measured […] after dosage (reference value: 36 uequiv/min); type: functional, Canis lupus familiaris
Summary of the method: (§1)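 Compounds were given iv to dogs as Na salts in H2O. […] The baseline is the mean of two 15-min periods before dosing. The response is the mean of two consecutive 15-min periods of maximal Na+ excretion, usually 15–45 min post-dose. Na+, K+ and Cl- are in μequiv/min and urine volume in ml/min, reported as control/drug.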

Canis familiaris [2] = experiment: Diuretic activity in mongrel dog assessed as potassium level in excreted urine at 1 mg/kg, iv measured between 15 to 45 mins after dosage (reference value: 6 to 47 uequiv/min); type: functional, Canis lupus familiaris; summary of the method: as §1
Canis familiaris [3] = experiment: Diuretic activity in mongrel dog assessed as potassium level in excreted urine at 0.1 mg/kg, iv measured between 15 to 45 mins after dosage (reference value: 14 uequiv/min); type: functional, Canis lupus familiaris; summary of the method: as §1
Canis familiaris [4] = experiment: Diuretic activity in mongrel dog assessed as chloride level in excreted urine at 0.1 mg/kg, iv measured between 15 to 45 mins after dosage (reference value: 14 uequiv/min); type: functional, Canis lupus familiaris; summary of the method: as §1
Canis familiaris [5] = experiment: Diuretic activity in mongrel dog assessed as volume of excreted urine at 1 mg/kg, iv measured between 15 to 45 mins after dosage (reference value: 1 to 4 ml/min); type: functional, Canis lupus familiaris; summary of the method: as §1
Canis familiaris [6] = experiment: Diuretic activity in mongrel dog assessed as volume of excreted urine at 0.1 mg/kg, iv measured between 15 to 45 mins after dosage (reference value: 1 ml/min); type: functional, Canis lupus familiaris; summary of the method: as §1
Canis familiaris [7] = experiment: Diuretic activity in mongrel dog assessed as sodium level in excreted urine at 1 mg/kg, po measured for 6 hrs (reference value: 2 mequivalents); type: functional, Canis lupus familiaris
Canis familiaris [8] = experiment: Diuretic activity in mongrel dog assessed as potassium level in excreted urine at 1 mg/kg, po measured for 6 hrs (reference value: 1 mequivalents); type: functional, Canis lupus familiaris
Canis familiaris [9] = experiment: Diuretic activity in mongrel dog assessed as potassium level in excreted urine at 0.4 mg/kg, po measured for 6 hrs (reference value: 1 mequivalents); type: functional, Canis lupus familiaris
Canis familiaris [10] = experiment: Diuretic activity in mongrel dog assessed as volume of excreted urine at 1 mg/kg, po measured for 6 hrs (RVb = 180 ml)
Canis familiaris [11] = experiment: Diuretic activity in mongrel dog assessed as volume of excreted urine at 0.4 mg/kg, po measured for 6 hrs (RVb = 180 ml)
Canis familiaris [12] = experiment: Diuretic activity in mongrel dog assessed as sodium level in excreted urine at 10 mg/kg, iv measured […] after dosage (reference value: 5 to 66 uequiv/min); type: functional, Canis lupus familiaris; summary of the method: as §1
Canis familiaris [13] = experiment: Diuretic activity in mongrel dog assessed as sodium level in excreted urine at 1 mg/kg, iv measured […] after dosage (reference value: 3 to 95 uequiv/min); type: functional, Canis lupus familiaris
Summary of the method: (§2)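 Compounds were given iv to dogs as Na salts in H2O. The baseline is the mean of two 15-min periods before dosing. The response is the mean of two consecutive 15-min periods of maximal Na+ excretion, usually 15–45 min post-dose. Na+, K+ and Cl- are in μequiv/min and urine volume in ml/min, reported as control/drug.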

Canis familiaris [14] = experiment: Diuretic activity in mongrel dog assessed as potassium level in excreted urine at 10 mg/kg, iv measured between 15 to 45 mins after dosage (reference value: 7 to 63 uequiv/min); type: functional, Canis lupus familiaris; summary of the method: as §1
Canis familiaris [15] = experiment: Diuretic activity in mongrel dog assessed as chloride level in excreted urine at 1 mg/kg, iv measured between 15 to 45 mins after dosage (reference value: 1 to 70 uequiv/min); type: functional, Canis lupus familiaris; summary of the method: as §2
Canis familiaris [16] = experiment: Diuretic activity in mongrel dog assessed as chloride level in excreted urine at 10 mg/kg, iv measured between 15 to 45 mins after dosage (reference value: 3 to 64 uequiv/min); type: functional, Canis lupus familiaris; summary of the method: as §2
Canis familiaris [17] = experiment: Diuretic activity in mongrel dog assessed as volume of excreted urine at 10 mg/kg, iv measured between 15 to 45 mins after dosage (reference value: 1 to 4 ml/min); type: functional, Canis lupus familiaris; summary of the method: as §1
Canis familiaris [18] = experiment: Diuretic activity in mongrel dog assessed as sodium level in excreted urine at 3 mg/kg, po measured for 6 hrs (reference value: 2 mequivalents); type: functional, Canis lupus familiaris
Canis familiaris [19] = experiment: Diuretic activity in mongrel dog assessed as potassium level in excreted urine at 3 mg/kg, po measured for 6 hrs (reference value: 1 mequivalents); type: functional, Canis lupus familiaris
Canis familiaris [20] = experiment: Diuretic activity in mongrel dog assessed as chloride level in excreted urine at 1 mg/kg, po measured for 6 hrs (reference value: 2 mequivalents); type: functional, Canis lupus familiaris
Canis familiaris [21] = experiment: Diuretic activity in mongrel dog assessed as chloride level in excreted urine at 3 mg/kg, po measured for 6 hrs (reference value: 2 mequivalents); type: functional, Canis lupus familiaris
Canis familiaris [22] = experiment: Diuretic activity in mongrel dog assessed as sodium level in excreted urine at 2 mg/kg, po measured for 6 hrs (reference value: 2 mequivalents); type: functional, Canis lupus familiaris
Canis familiaris [23] = experiment: Diuretic activity in mongrel dog assessed as potassium level in excreted urine at 2 mg/kg, po measured for 6 hrs (reference value: 1 mequivalents); type: functional, Canis lupus familiaris
Canis familiaris [24] = experiment: Diuretic activity in mongrel dog assessed as chloride level in excreted urine at 2 mg/kg, po measured for 6 hrs (reference value: 2 mequivalents); type: functional, Canis lupus familiaris
Canis familiaris [25] = experiment: Diuretic activity in mongrel dog assessed as volume of excreted urine at 2 mg/kg, po measured for 6 hrs (RVb = 180 ml)

Work on `CC(=O)C(=Cc1ccc(OCC(=O)O)c(Cl)c1Cl)C(C)=O` yielded an Activity (Canis familiaris [1]) of 984 uEq/min, an Activity (Canis familiaris [2]) of 104 uEq/min and an Activity (Canis familiaris [3]) of 187 uEq/min. For the same compound, the Activity (Canis familiaris [4]) was 1100 uEq/min, the Activity (Canis familiaris [5]) was 11 mL/min and the Activity (Canis familiaris [6]) was 9 mL/min. For the same compound, the Activity (Canis familiaris [7]) was 30 milliequivalent, the Activity (Canis familiaris [8]) was 7 milliequivalent and the Activity (Canis familiaris [9]) was 6 milliequivalent. The Activity (Canis familiaris [10]) was 492 mL and the Activity (Canis familiaris [11]) was 762 mL.

`C=C(CC)C(=O)c1ccc(OCC(=O)O)c(Cl)c1Cl` [ETHACRYNIC ACID] gave an Activity (Canis familiaris [12]) of 2989 uEq/min, an Activity (Canis familiaris [13]) of 188 uEq/min and an Activity (Canis familiaris [2]) of 52 uEq/min. It also gave an Activity (Canis familiaris [14]) of 194 uEq/min, an Activity (Canis familiaris [15]) of 244 uEq/min and an Activity (Canis familiaris [16]) of 3324 uEq/min. It also gave an Activity (Canis familiaris [5]) of 6 mL/min, an Activity (Canis familiaris [17]) of 22 mL/min and an Activity (Canis familiaris [7]) of 21 milliequivalent. For the same compound, the Activity (Canis familiaris [18]) was 37 milliequivalent, the Activity (Canis familiaris [8]) was 5 milliequivalent and the Activity (Canis familiaris [19]) was 7 milliequivalent. It also gave an Activity (Canis familiaris [20]) of 26 milliequivalent and an Activity (Canis familiaris [21]) of 42 milliequivalent.

With `C/C(=C\c1ccc(OCC(N)=O)c(Cl)c1Cl)[N+](=O)[O-]` the Activity (Canis familiaris [22]) was 25 milliequivalent, the Activity (Canis familiaris [23]) was 8 milliequivalent and the Activity (Canis familiaris [24]) was 39 milliequivalent. The Activity (Canis familiaris [25]) was 485 mL.
